SMILES strings stand for the structures.

For data set [1], the target named is T1, OATP2B1 (Homo sapiens, UniProt O94956).
T1 sequence (O94956 whole entry): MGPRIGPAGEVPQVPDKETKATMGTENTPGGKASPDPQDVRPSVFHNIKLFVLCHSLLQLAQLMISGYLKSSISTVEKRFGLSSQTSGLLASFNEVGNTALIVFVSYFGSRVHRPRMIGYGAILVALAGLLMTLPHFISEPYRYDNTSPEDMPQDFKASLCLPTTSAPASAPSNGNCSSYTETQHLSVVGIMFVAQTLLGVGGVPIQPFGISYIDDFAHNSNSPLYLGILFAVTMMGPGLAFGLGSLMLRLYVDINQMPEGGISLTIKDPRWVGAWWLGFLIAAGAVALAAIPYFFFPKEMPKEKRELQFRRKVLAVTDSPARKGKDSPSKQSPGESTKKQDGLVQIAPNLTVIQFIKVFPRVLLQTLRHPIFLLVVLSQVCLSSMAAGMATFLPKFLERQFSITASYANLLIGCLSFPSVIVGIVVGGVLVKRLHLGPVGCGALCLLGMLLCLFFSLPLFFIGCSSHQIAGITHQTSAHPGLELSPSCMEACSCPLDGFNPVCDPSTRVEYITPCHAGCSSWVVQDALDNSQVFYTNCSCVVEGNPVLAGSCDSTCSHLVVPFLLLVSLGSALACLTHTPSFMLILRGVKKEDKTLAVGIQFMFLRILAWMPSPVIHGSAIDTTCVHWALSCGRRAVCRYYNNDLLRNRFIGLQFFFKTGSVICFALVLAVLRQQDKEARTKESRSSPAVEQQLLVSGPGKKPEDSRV
As to the kind of experiment: Drug uptake by human hepatic OATP2B1 transporter expressed in HEK293 cells at 10 uM relative to wild-type HEK293 cells. The format is ADME, cell-based. The following applies: HEK293 cells expressing OATP2B1, read-out: FC. The method in brief: (§1)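 Individual hepatic OATP transporters were over-expressed in CHO or HEK293 cells: rat rOatp1a1, rOatp1a4 and rOatp1b2, and human hOATP1B1, hOATP1B3 and hOATP2B1. Substrate uptake is expressed as fold difference relative to the wild-type parental line. Rosuvastatin/pravastatin served as positive control and midazolam as negative control in each assay.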

The test system of data set [2] is Hepatocyte. Nature of the data set: Drug uptake in sandwich-cultured human hepatocytes assessed per mg of protein at 1 uM in presence of rifamycin SV. The format is ADME, cell-based. The method in brief: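 Rat or human hepatocytes were cultured in sandwich configuration with a Matrigel overlay and compound uptake was measured. Active uptake was assessed by inhibition with the pan-OATP inhibitor rifamycin SV. Rosuvastatin/pravastatin served as positive control and midazolam as negative control.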

For data set [3], the system named is Syrian golden hamster. Nature of the data set: Inhibition of cholesterol synthesis in golden syrian hamster assessed as reduction of [14C]-cholesterol level at 10 mg/kg, po followed by 2 hrs after treated with 80 uCi, ip of [14C]-sodium acetate measured after 4 hrs by liquid scintillation counting relative to control. The format is functional. The following applies: Mesocricetus auratus. The method in brief: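 Hamsters dosed po at 10 mg/kg at t = 0 h. Intraperitoneal 14C sodium acetate at t = 2 h, blood drawn at t = 4 h for 14C cholesterol. Percent inhibition vs untreated controls, n = 8/group.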

Data set [4] is described as follows: Lipophilicity, log D of the compound at pH 7.4 by shake flask method. The format is physicochemical. The following applies: buffer. The method in brief:
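Log D at pH 7.4 by shake flask.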

Data set [5] is described as follows: Fraction unbound in rat liver at 1 uM. The format is ADME, tissue-based. The method in brief:
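Unbound fraction in rat liver tissue, measured at 1 μM drug.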

The target of data set [6] is T2, OATP1A1 (Rattus norvegicus, UniProt P46720).
T2 sequence (P46720 whole entry): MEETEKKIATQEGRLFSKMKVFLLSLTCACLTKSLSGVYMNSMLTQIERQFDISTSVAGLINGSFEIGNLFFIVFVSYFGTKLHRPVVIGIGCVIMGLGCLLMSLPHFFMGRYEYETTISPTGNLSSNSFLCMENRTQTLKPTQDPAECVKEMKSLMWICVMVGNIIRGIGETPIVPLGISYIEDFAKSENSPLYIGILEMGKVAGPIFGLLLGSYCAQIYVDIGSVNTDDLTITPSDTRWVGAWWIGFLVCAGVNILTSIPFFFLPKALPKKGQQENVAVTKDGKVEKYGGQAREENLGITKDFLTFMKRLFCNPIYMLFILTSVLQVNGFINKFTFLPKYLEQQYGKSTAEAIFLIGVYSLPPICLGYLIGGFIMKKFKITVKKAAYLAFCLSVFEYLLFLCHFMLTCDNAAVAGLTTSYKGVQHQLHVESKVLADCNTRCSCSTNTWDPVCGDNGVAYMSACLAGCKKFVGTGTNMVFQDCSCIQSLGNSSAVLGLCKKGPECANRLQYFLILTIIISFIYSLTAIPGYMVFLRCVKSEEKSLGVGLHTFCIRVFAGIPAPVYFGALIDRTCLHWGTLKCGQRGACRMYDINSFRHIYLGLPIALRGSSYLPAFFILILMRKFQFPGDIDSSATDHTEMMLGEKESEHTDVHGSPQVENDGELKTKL
As to the kind of experiment: Drug uptake by rat hepatic OATP1A1 transporters expressed in CHO cells at 1 uM relative to wild type CHO cells. The format is ADME, cell-based. The following applies: CHO cells expressing rat OATP1A1, read-out: FC. The method in brief: as §1

The target in data set [7] is T3, OATP1A4 (Rattus norvegicus, UniProt O35913).
T3 sequence (O35913 whole entry): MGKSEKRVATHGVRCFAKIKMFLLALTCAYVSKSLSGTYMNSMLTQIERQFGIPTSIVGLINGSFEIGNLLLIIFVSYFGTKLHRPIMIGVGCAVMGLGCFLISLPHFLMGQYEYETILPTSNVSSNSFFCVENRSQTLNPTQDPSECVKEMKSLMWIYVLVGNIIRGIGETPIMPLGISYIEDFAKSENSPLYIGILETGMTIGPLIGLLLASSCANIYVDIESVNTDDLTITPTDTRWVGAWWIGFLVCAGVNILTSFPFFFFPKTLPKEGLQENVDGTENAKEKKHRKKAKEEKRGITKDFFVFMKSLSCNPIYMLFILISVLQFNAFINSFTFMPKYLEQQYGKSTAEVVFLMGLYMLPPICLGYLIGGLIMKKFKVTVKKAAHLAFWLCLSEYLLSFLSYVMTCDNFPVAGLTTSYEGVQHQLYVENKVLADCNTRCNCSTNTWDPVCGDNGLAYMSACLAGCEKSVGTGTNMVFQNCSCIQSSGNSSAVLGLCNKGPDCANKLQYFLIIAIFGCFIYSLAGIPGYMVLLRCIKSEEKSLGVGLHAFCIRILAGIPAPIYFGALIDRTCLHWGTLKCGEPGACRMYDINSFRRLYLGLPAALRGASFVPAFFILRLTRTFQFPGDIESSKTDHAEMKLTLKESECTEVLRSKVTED
As to the kind of experiment: Drug uptake by rat hepatic OATP1A4 transporters expressed in CHO cells at 10 uM relative to wild type CHO cells. The format is ADME, cell-based. The following applies: CHO cells expressing rat OATP1A4, read-out: FC. The method in brief: as §1

Data set [8] deals with T2, OATP1A1. As to the kind of experiment: Drug uptake by rat hepatic OATP1A1 transporters expressed in CHO cells at 10 uM relative to wild type CHO cells. It counts as ADME, cell-based. The following applies: CHO cells expressing rat OATP1A1, read-out: FC. The method in brief: as §1
The test system of data set [9] is L6. Nature of the data set: Selectivity ratio of IC50 for cholesterol synthesis in rat L6 cells to IC50 for cholesterol synthesis in rat hepatocytes.

As usually defined, the inhibition in vivo is the change of the read-out against control, counted positive when it falls. In general, logD refers to lipophilicity at a set pH, counting ionised and neutral species. A low value points to lower lipophilicity. In general, fraction unbound refers to the share of the substance not bound to proteins or other matrix. A low value points to extensive binding. `O=C([O-])C[C@H](O)C[C@H](O)CCn1c(-c2ccc(F)cc2)nc(C(=O)NCc2cccc(F)c2)c1C1CC1.[Na+]`: the uptake ratio at 10 µM in [1] was 6.8; in data set [7], 7.3; in [8], 4.4. Moreover, in [2], the Drug uptake amounted to 97%. The inhibition in vivo at 10 mg/kg in data set [3] is -68%. Besides, the log distribution coefficient (logD) in data set [4] worked out at 0.51. In data set [5], this compound came in with a fraction unbound at 1 µM of 0.23. In addition, the uptake ratio at 1 µM in data set [6] came to 5.8. Further, the “Ratio IC50” value in data set [9] is on record as 4440.
Consider `Cc1ccc(CNC(=O)c2nn(-c3ccc(F)cc3)c(CC[C@@H](O)C[C@@H](O)CC(=O)O)c2C(C)C)cc1`, for which the uptake ratio at 10 µM in data set [1] came to 1.4; in data set [7] it was 3; in data set [8], 4.2. Also, in data set [2], the Drug uptake stood at 78%. The inhibition in vivo at 10 mg/kg in [3] was -74%. Also, the logD in [4] is 0.24. Besides, in [5], the fraction unbound at 1 µM amounted to 0.052. Moreover, in [6], the uptake ratio at 1 µM stood at 3.6. Moreover, the “Ratio IC50” value in data set [9] came to 810.
As for `Cc1ncc2n1-c1ccc(Cl)cc1C(c1ccccc1F)=NC2` [MIDAZOLAM], the results for the uptake ratio at 10 µM in [1], in data set [7] and in data set [8] were 0.7, 0.82 and 1.7, respectively. Also, the uptake ratio at 1 µM in data set [6] was found to be 1.6.
`CC[C@H](C)C(=O)O[C@H]1C[C@H](O)C=C2C=C[C@H](C)[C@H](CC[C@@H](O)C[C@@H](O)CC(=O)O)[C@H]21` [PRAVASTATIN]: in data set [6], the uptake ratio at 1 µM was determined as 2.4. In addition, the uptake ratio at 10 µM amounted to 1.8 in data set [7] and 3.9 in [8].
For the compound `CC(C)c1nc(N(C)S(C)(=O)=O)nc(-c2ccc(F)cc2)c1/C=C/[C@@H](O)C[C@@H](O)CC(=O)O` [ROSUVASTATIN], the uptake ratio at 10 µM in [1] came to 6.6; in data set [7], 17.3; in [8], 5.3. The Drug uptake in data set [2] is reported as 85%. The inhibition in vivo at 10 mg/kg in data set [3] was -76%. The logD in data set [4] stood at 1.01. Moreover, the fraction unbound at 1 µM in data set [5] amounted to 0.17. Further, the uptake ratio at 1 µM in [6] amounted to 8.2. Further, the “Ratio IC50” value in [9] is 830.

For the origin of these results see ChEMBL document CHEMBL1781963, “Discovery of novel hepatoselective HMG-CoA reductase inhibitors for treating hypercholesterolemia: a bench-to-bedside case study on tissue selective drug distribution” (Bioorg Med Chem Lett, 2011).
